“And” between values parts separate entries of the source, which are not always exact repeats. Equal values may be shown once. The source made the active and inactive calls.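 The calls were made as follows: active = peak Kir2.1 potassium channel inhibition over 30% at one or more doses, plus a fitted dose response curve; inactive = no inhibition at any dose, or no curve fitted.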
target: Inward rectifier potassium channel 2 (Mus musculus) (UniProt P35561); test: off-target blockade of inward rectifier Kir2.1 – cell-based, FluxOR thallium flux, CRC round 4, selectivity assay for KCNK9 inhibitor project, SAR follow-up (AID 623881); settings: Kir2.1-expressing cells, FluxOR thallium flux fluorescence
Sequence (P35561 whole entry, looked up): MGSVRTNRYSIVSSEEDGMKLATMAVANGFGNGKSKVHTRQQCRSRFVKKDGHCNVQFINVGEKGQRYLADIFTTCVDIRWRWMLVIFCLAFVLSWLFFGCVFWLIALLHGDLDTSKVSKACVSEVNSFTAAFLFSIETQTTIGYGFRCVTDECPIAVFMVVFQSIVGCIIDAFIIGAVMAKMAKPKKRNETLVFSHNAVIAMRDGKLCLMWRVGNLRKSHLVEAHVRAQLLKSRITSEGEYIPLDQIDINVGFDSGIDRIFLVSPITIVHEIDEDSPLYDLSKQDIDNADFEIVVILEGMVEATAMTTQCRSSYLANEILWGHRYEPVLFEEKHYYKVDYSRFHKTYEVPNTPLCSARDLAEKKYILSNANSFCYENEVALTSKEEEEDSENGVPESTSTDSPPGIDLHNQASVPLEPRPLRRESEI
In short: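 Material: Kir2.1-expressing HEK293 cells; probe or stimulus: Tl+/K+ stimulus (5x stock K2SO4 plus Tl2SO4); timing: 90 min dye load, 20 min compound, room temperature; measured by: kinetic FluxOR thallium-dye fluorescence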

SMILES | IC50
CC(C1C[C@H]2CCC1C2)n1c(-c2ccsc2)n[nH]c1=S (stereo not given in full) | 23.1 µM
COc1cccc(CCSc2nnc(-c3ccco3)n2C(C)C2CC3CCC2C3)c1 (stereo not given) | 9.06 µM
COc1ccc(CSc2nnc(-c3ccco3)n2C(C)C2CC3CCC2C3)cc1OC (stereo not given) | 18.4 µM
CC(C1CC2CCC1C2)n1c(SCCc2cccc(O)c2)nnc1-c1ccco1 (stereo not given) | 11.5 µM
CC(C1CC2CCC1C2)n1c(SCCc2ccccn2)nnc1-c1ccco1 (stereo not given) | 15.4 µM
C[C@@H]([C@@H]1CC2CC[C@H]1C2)n1c(-c2ccsc2)n[nH]c1=S | 23.5 µM and 25 µM

same assay, conditions: Kir2.1-expressing cells, FluxOR thallium flux fluorescence; at 30 µM (top of the series)

SMILES | thallium flux ratio, lower = inhibition
CC(C1CC2CCC1C2)n1c(SCCN2CCOCC2)nnc1-c1ccco1 (stereo not given) | inactive
CC(C1CC2CCC1C2)n1c(SCC(=O)N2CCN(C)CC2)nnc1-c1ccco1 (stereo not given) | inactive
CC(C1CC2CCC1C2)n1c(-c2ccco2)nn(CCc2ccncc2)c1=S (stereo not given) | inactive
CC(C1CCN(C)CC1)n1c(-c2ccco2)n[nH]c1=S (stereo not given) | inactive
COc1cccc(-c2n[nH]c(=S)n2[C@H](C)C2CCCCC2)c1 | inactive
CCCC(=O)C1CCN(c2ncnc3c2CN(C(=O)c2ccc(-c4ccccc4)cc2)CC3)CC1 | inactive
COc1ccc(C(=O)CCSc2nnc(-c3ccco3)n2C(C)C2CC3CCC2C3)cc1OC (stereo not given) | inactive
C[C@H]([C@@H]1CC2CC[C@H]1C2)n1c(-c2ccco2)n[nH]c1=S | inactive
CC([C@@H]1CC2CC[C@H]1C2)n1c(-c2ccsc2)n[nH]c1=S (stereo not given in full) | inactive
COc1ccc(NC(=O)CSc2nnc(-c3ccco3)n2C(C)C2CC3CCC2C3)cc1OC (stereo not given) | inactive
COc1ccc(CC(=O)NCc2ccccc2-c2ccccc2C(=O)NCc2ccc(F)cc2F)cc1 | inactive
COc1cccc(-c2nnc(SSc3nnc(-c4cccc(OC)c4)n3C(C)C3CC4CCC3C4)n2C(C)C2CC3CCC2C3)c1 (stereo not given) | inactive
CC(C1CC2CCC1C2)n1c(N)nnc1-c1ccco1 (stereo not given) | inactive
COc1cccc(-c2n[nH]c(=S)n2[C@H](C)[C@@H]2CC3CC[C@H]2C3)c1 | inactive
C[C@H](C1CCCCC1)n1c(-c2ccccc2F)n[nH]c1=S | inactive
C[C@H]([C@@H]1CC2CC[C@H]1C2)n1c(-c2ccsc2)n[nH]c1=S | inactive
C[C@H]([C@@H]1CC2CC[C@H]1C2)n1c(-c2ccccc2F)n[nH]c1=S | inactive
C[C@H](C1CCCCC1)n1c(-c2ccsc2)n[nH]c1=S | inactive
C[C@@H]([C@@H]1CC2CC[C@H]1C2)n1c(-c2ccco2)n[nH]c1=S | inactive

Reference: PubChem BioAssay AID623881 (Johns Hopkins Ion Channel Center, 2012)
